# Results from paper PMC11376197 (Chemical Science, 2024).
# Experiments:
# Assay in all cases: Cell viability assay
# [1] = system: A2780 (cisplatin-sensitive ovarian cancer cells); type: cell-based, human; conditions: read-out: IC50 A2780; 96 h of incubation
# Method in brief: (§1)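 Cell lines were exposed to test compounds for 96 h, with cisplatin as a reference. Complexes came from DMSO stocks and cisplatin from water stocks. Antiproliferative activity is expressed as IC50.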
# [2] = system: OVCAR-3 (high-grade serous ovarian cancer cells); type: cell-based, human; conditions: read-out: IC50 OVCAR-3; 96 h of incubation
# Method in brief: as §1
# [3] = system: HCT116 (colon cancer cells); type: cell-based, human; conditions: read-out: IC50 HCT116; 96 h of incubation
# Method in brief: as §1
# [4] = system: MRC-5 (non-cancerous lung fibroblasts); type: cell-based; conditions: read-out: IC50 MRC-5; 96 h of incubation
# Method in brief: as §1
compound,measurement,setting,value
N.N.[Cl][Pt][Cl] [Cisplatin],IC50,[1],600 ± 200 nM
same,IC50,[2],3100 ± 200 nM
same,IC50,[3],7900 ± 800 nM
same,IC50,[4],2000 ± 1000 nM
